# Reference: PMC4629469 (Bioorganic & medicinal chemistry letters, 2015)
# How the values were obtained:
# [1] = biological target: T1, M1 recombinant human mAChRs (Homo sapiens, UniProt P11229); assay: [3H]NMS binding to CHO cell membranes expressing M1 mAChR; conditions: vs compound 1
# T1 sequence (P11229 1-460): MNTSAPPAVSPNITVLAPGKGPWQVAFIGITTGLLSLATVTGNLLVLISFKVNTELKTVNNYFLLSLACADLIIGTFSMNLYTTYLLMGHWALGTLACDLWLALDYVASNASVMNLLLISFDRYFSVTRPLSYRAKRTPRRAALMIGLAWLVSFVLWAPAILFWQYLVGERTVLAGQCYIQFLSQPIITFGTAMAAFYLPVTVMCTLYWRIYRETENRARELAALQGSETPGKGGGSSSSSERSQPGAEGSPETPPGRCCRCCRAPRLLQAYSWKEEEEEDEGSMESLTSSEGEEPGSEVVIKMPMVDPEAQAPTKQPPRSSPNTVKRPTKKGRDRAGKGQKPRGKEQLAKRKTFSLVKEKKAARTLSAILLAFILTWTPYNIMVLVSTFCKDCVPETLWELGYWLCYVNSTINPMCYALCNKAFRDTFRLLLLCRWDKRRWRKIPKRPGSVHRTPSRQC
# [2] = biological target: M3 recombinant human mAChRs (Homo sapiens, UniProt P20309); assay: [3H]NMS binding to CHO cell membranes expressing M3 mAChR; conditions: vs compound 1
# [3] = biological target: T2, M5 recombinant human mAChRs (Homo sapiens, UniProt P08912); assay: [3H]NMS binding to CHO cell membranes expressing M5 mAChR; conditions: vs compound 1
# T2 sequence (P08912 1-532): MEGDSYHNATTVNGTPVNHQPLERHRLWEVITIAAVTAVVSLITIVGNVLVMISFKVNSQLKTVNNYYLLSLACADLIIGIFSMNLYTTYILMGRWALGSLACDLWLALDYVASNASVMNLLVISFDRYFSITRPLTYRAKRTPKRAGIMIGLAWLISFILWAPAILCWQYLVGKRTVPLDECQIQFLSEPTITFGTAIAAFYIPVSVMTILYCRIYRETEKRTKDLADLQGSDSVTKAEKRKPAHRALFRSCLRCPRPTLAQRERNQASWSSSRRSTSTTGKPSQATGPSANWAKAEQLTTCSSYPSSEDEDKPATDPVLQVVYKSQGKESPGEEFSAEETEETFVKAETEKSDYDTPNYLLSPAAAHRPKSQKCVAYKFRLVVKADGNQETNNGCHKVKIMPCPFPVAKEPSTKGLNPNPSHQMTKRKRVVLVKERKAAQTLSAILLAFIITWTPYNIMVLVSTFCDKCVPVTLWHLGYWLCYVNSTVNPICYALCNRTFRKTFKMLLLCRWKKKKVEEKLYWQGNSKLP
# [4] = system: M1, M3, and M5 human mAChRs; assay: [3H]NMS binding, comparison over all three mAChR subtypes
# Method in brief: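 Membranes from CHO cells stably expressing recombinant human M1, M3 or M5 mAChR. Inhibition of [3H]N-methylscopolamine binding by the test compound gives IC50, which is converted to Ki by the Cheng–Prusoff equation. Ki is the mean ± SEM of three independent experiments, each run in duplicate. Subtype comparisons use these Ki values at each receptor.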
# Sequence of M3 recombinant human mAChRs (P20309 whole entry): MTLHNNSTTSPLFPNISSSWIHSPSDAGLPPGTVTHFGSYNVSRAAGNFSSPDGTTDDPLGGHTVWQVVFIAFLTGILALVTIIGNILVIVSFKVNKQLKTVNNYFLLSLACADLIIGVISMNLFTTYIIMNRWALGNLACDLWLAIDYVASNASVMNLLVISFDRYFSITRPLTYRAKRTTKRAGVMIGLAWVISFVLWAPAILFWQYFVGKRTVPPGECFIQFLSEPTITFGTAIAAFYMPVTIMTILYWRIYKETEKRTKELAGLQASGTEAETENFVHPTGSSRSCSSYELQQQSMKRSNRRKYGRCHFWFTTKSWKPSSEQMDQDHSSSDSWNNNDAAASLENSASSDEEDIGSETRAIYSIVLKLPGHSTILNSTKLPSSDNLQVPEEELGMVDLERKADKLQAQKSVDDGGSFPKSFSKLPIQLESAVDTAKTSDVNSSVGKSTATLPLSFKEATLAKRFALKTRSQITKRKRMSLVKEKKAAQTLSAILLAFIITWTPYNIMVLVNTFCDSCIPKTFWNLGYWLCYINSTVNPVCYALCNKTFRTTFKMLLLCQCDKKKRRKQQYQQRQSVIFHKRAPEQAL
smiles,measurement,setting,value
COc1ccc(CCOC(=O)C2(c3ccccc3)CCN(C)CC2)cc1OC [Compound 4a],fold higher affinity at M1 compared with compound 1,[1],2 fold
same,fold higher affinity at M3 compared with compound 1,[2],19 fold
same,decrease of affinity at M5 compared with compound 1,[3],30%
same,subtype selectivity,[4]; M5 over M1 and M3,not subtype selective
COc1ccc(CCC(=O)OCC2(c3ccccc3)CCN(C)CC2)cc1OC [Compound 6a],fold increase in affinity of the reverse ester,"[4]; 6a vs 4a, all three mAChRs",1 to 3 fold
